One test is filed under the species Rattus norvegicus. The test can be described thus: Selectivity ratio of Ki for sigma 2 receptor in rat brain homogenates to Ki for sigma 1 receptor in rat brain homogenates. The test is classed as tissue-based.
The nature of test [1]: Displacement of [3H]di-o-tolylguanidine from sigma 2 receptor in rat brain homogenates after 120 mins by liquid scintillation counting. The test is classed as tissue-based. For orientation: In a radioligand displacement assay an active substance lowers the binding of a labelled ligand.
Test [2] concerns Mus musculus. The test can be described thus: Anticonvulsant activity in Swiss Webster mouse assessed as reversal of cocaine-induced loss of righting reflexes at 30 mg/kg, ip administered 15 mins before cocaine challenge measured after 30 mins. Type of test: functional, organism-based. Also noted: dose 30 mg/kg. In short, it runs like this: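 Male Swiss Webster mice, n = 10/group, given test compound ip (0, 1, 10 or 30 mg/kg) 15 min before a convulsive dose of cocaine (70 mg/kg ip). Animals observed for convulsions for 30 min after cocaine injection. Groups compared by Fisher's exact test.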

Test [3] concerns Mus musculus. In words: Anticonvulsant activity in ip dosed Swiss Webster mouse assessed as reversal of cocaine-induced loss of righting reflexes administered 15 mins before cocaine challenge measured after 30 mins. Type of test: functional, organism-based. In short, it runs like this: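 Male Swiss Webster mice, n = 10 per group, given test compound ip (0–30 mg/kg range across doses including vehicle 0) 15 min before convulsive cocaine 70 mg/kg ip. Animals watched 30 min after cocaine for occurrence of convulsions; groups compared by Fisher's exact test.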

For the next test, the target named is Mu-type opioid receptor (Homo sapiens, UniProt P35372). In words: Displacement of [3H]DAMGO from human mu opioid receptor expressed in CHO cells after 120 mins by liquid scintillation counting. Type of test: cell-based. In outline:
(§1)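 Membranes from CHO cells stably expressing human μ, δ or κ opioid receptor. Radioligands: μ 1.3 nM [3H]DAMGO, δ 1.2 nM [3H]DPDPE, κ 1.7 nM [3H]U69,593; nonspecific with 1 μM of the matching unlabelled ligand.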

The target of test [4] is Kappa-type opioid receptor (Homo sapiens, UniProt P41145). The test can be described thus: Displacement of [3H]U69,593 from human kappa opioid receptor expressed in CHO cells after 120 mins by liquid scintillation counting. Type of test: cell-based. In outline: as §1

Activity calls are given as the source filed them. The rule behind the calls is not given here. Where only a bound is given, the exact number is not on record here.

Mu-type opioid receptor, sequence (P35372 whole entry): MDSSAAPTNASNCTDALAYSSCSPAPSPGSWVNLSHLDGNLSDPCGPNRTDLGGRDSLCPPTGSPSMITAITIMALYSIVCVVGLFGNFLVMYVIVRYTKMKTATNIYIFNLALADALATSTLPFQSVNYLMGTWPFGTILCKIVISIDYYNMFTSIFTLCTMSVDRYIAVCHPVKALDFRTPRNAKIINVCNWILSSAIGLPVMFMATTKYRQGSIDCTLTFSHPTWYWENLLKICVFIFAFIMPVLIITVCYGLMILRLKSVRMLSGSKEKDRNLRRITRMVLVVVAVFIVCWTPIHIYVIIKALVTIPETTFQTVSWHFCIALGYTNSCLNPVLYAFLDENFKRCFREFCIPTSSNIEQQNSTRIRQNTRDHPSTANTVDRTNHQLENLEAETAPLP
Kappa-type opioid receptor, sequence (P41145 whole entry): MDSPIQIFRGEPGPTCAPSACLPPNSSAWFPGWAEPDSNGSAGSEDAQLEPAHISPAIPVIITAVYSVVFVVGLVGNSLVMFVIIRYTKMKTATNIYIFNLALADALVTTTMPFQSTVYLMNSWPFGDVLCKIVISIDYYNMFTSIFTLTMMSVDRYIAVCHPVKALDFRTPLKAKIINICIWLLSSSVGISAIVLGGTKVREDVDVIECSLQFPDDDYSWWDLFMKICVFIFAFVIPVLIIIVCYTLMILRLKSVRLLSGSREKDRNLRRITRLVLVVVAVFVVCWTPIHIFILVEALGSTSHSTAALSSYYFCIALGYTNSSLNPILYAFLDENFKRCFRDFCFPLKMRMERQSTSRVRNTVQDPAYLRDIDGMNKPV

Consider `c1ccc(CCN2CCCCC2)cc1` [1-PHENETHYLPIPERIDINE], for which, in the test filed under Rattus norvegicus, the Ratio Ki is 5. This compound yielded a Ki in test [1] of 140 nM.

On to `CN(CCc1ccccc1)[C@H]1CCCC[C@@H]1O` (relative stereo), for which, in the test listed under Rattus norvegicus, the Ratio Ki came out at 2. The Ki in test [1] was 220 nM. The result in the test on Mus musculus [2] was Active.

Take `CN(C)[C@H]1CCCC[C@@H]1OC/C=C/c1ccccc1` (relative stereo): the Ratio Ki in the test filed under Rattus norvegicus came out at 240. Moreover, the Ki in test [1] came out at 1100 nM.

In the case of `CN(CCCc1ccccc1)[C@H]1CCCC[C@@H]1O` (relative stereo), the Activity entry in the test with Mus musculus [3] was “Dose-dependent effect”. Besides, in the test filed under Rattus norvegicus, the Ratio Ki was determined as 0.4. The results for the Ki (on Mu-type opioid receptor; in test [1]) were over 10 µM and 6.7 nM, respectively.

Take `CN(C)[C@H]1CCCC[C@@H]1OCCCc1ccccc1` (relative stereo): the Ratio Ki in the test listed under Rattus norvegicus was found to be 65. This compound showed a Ki in test [1] of 3800 nM.

On to `CN(CCc1ccccc1)[C@H]1CCCC[C@@H]1OCCCc1ccccc1` (relative stereo), for which the inhibition constant Ki was determined as 21 µM in test [4] and 570 nM in test [1]. Moreover, the Ratio Ki in the test listed under Rattus norvegicus amounted to 7.

In test [1], `CN(CCCc1ccccc1)[C@H]1CCCC[C@@H]1OCCCc1ccccc1` (racemic) had a Ki of over 10000 nM.

Usually Ki stands for the dissociation constant of the complex between target and ligand, obtained from inhibition or displacement. The low end stands for higher affinity, the high end for lower affinity.

Values taken from ChEMBL document CHEMBL2412978, “Effect of ring-constrained phenylpropyloxyethylamines on sigma receptors” (Bioorg Med Chem, 2013).
